Measured values: publication PMC11590664 (European journal of medicinal chemistry, 2023)

Experiments:
[1] = system: phosphorylation of FLT3 and ERK in MOLM14 cells; assay: Western blot, MOLM14 cells; assay type: cell-based, human; conditions: 2 h
In short: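 Cells kept at 37 °C under 5 % CO2. Total cell lysates separated by SDS-PAGE and transferred to nitrocellulose. Membranes probed with primary antibodies to pFLT3 Y842, total FLT3, pERK, total ERK and GAPDH, then with secondary antibodies, and imaged.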

HEK-293 cells = assay: Cytotoxicity / viability assay, HEK-293; assay type: cell-based; conditions: Homo sapiens, HEK293, read-out: HEK-293 IC50
In short: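 HEK-293 cells were grown in medium per the provider's instructions with 100 units/mL penicillin and 100 μg/mL streptomycin, at 37 °C in 5 % CO2. Log-phase cells were seeded at 5000 per well, left 24 h, then exposed in triplicate to a range of test compound concentrations for 72 h. Resazurin was added for 4–6 h and fluorescence read. Values are relative to DMSO vehicle, with IC50 from a variable-slope normalized-response fit. Each compound was tested at least three times.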

KIT = KIT (Homo sapiens, UniProt P10721); assay: KINOMEscan site-directed competition binding assay, KIT; conditions: 4.5 nM compound, 97 kinase panel
Chain of KIT (P10721 26-976): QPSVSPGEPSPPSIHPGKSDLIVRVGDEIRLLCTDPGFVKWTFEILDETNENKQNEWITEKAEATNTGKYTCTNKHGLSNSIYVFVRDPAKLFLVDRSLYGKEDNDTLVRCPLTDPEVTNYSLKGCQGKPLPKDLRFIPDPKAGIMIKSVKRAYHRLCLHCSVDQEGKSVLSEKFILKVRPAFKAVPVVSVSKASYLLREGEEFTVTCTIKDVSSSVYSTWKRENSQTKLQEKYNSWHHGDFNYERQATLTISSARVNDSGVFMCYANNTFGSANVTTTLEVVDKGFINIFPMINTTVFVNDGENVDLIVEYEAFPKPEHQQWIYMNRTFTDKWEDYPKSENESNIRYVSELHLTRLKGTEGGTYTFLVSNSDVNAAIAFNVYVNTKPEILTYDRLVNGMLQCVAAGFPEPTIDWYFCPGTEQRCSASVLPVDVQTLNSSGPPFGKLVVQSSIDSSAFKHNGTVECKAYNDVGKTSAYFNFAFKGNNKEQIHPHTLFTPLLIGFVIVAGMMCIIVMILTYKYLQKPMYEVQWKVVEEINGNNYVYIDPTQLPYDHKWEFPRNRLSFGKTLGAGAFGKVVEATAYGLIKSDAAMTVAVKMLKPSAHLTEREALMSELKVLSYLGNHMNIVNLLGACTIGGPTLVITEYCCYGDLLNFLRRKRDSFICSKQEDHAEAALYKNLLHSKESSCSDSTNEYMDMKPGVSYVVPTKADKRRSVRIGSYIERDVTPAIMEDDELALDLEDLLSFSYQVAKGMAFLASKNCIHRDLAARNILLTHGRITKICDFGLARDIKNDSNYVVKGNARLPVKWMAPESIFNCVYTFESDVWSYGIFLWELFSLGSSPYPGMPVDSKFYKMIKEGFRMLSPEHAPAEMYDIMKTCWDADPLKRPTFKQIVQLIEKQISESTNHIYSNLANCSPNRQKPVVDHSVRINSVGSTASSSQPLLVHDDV
In short: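 Competition binding read by qPCR against DNA-tagged kinases. Streptavidin magnetic beads loaded with biotinylated ligand (30 min, RT), biotin-blocked and washed. Kinase, beads and test compound (diluted from 100x DMSO stocks) combined in 20 % SeaBlock, 0.17x PBS, 0.05 % Tween 20, 6 mM DTT; 1 h RT with shaking. […] Kinase in eluate quantified by qPCR.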

Structure (SMILES)	inhibitory effects on the phosphorylation of FLT3 and ERK ([1]; 1X IC50 (4.5 nM))	inhibitory effects on the phosphorylation of FLT3 and ERK ([1]; 10X IC50)	IC50 (HEK-293 cells) [µM]	binding affinity with KIT (KIT)
Cn1cc(-c2ccn3c(-c4cccc(Nc5ccc(S(C)(=O)=O)cc5)n4)cnc3c2)cn1 [Compound 24, 6-(7-(1-methyl-1H-pyrazol-4-yl)imidazo [1,2-a]pyridin-3-yl)-N-(4-(methylsulfonyl)phenyl)pyridin-2-amine]	noticeable signal downregulation	nearly complete signal downregulation	> 1	minimal binding affinity
COc1ccc(Nc2cccc(-c3cnc4cc(-c5cnn(C)c5)ccn34)n2)cc1OC [Compound 20, N-(3,4-dimethoxyphenyl)-6-(7-(1-methyl-1H-pyrazol-4-yl)imidazo [1,2-a]pyridin-3-yl)pyridin-2-amine]	–	–	> 1	–
COc1cc(Nc2cccc(-c3cnc4cc(-c5ccc(S(C)(=O)=O)cc5)ccn34)n2)cc(OC)c1OC [Compound 42, 6-(7-(4-(methylsulfonyl)phenyl)imidazo [1,2-a]pyridin-3-yl)-N-(3,4,5-trimethoxyphenyl)pyridin-2-amine]	–	–	> 1	–
